The IC50 is the concentration at which inhibition is half-maximal.

Series [1] addresses T1, P2Y purinoceptor 6 (Homo sapiens, UniProt Q15077). Description: Antagonist activity at human recombinant P2Y6 receptor expressed in human 1321N1 cells assessed as inhibition of UDP-induced increase in intracellular calcium level at 100 uM incubated for 2 mins prior to UDP induction by fluo-4 dye-based spectrofluorometric analysis. The class given is functional, cell-based. The method in brief: (§1)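 hP2Y6-R-expressing 1321N1 cells, Fluo-4/AM-loaded (1 µM, 25 min, 37 °C, then 25 min de-esterification) in HBSS with Ca2+/Mg2+, stirred in a cuvette with fluorescence at 488/520 nm. Analogue given 2 min before 1 µM UDP stimulation. Calcium calculated from Triton X-100/EDTA calibration. Two experiments in duplicate, mean ± SEM; one-way ANOVA against vehicle control.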
(In general: Calcium flux is commonly read through the fluorescence of an indicator in the cells.)

In series [2] the target is T2, NPP1 (ectonucleotide pyrophosphatase/phosphodiesterase family member 1) (Homo sapiens, UniProt P22413).
T2 sequence (P22413 whole entry): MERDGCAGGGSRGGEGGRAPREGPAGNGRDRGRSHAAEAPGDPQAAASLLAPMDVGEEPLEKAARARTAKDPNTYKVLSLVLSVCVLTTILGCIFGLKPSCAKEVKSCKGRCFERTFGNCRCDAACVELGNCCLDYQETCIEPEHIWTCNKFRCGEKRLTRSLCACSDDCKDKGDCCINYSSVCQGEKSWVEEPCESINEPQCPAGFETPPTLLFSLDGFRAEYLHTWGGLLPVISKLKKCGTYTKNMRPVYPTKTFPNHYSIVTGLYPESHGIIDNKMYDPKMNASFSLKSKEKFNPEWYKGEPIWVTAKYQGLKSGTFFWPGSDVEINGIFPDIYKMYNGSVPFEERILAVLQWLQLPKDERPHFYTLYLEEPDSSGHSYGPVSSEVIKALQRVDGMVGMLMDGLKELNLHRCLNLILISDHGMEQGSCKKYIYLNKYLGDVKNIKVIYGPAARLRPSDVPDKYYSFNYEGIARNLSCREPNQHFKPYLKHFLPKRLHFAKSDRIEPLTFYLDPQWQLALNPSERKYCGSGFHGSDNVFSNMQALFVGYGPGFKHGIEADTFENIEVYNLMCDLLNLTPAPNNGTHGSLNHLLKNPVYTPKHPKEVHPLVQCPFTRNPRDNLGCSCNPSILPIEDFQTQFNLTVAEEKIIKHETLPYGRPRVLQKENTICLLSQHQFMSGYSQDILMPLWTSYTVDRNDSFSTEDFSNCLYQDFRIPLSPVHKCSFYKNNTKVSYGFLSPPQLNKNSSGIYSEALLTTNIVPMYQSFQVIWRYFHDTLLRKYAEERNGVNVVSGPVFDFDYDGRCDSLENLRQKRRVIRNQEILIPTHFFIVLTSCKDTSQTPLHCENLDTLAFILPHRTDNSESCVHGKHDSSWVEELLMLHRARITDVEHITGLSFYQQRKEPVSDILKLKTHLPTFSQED
Put plainly: Drug metabolism assessed as human NPP1-mediated compound hydrolysis at 100 uM after 2 hrs by HPLC analysis relative to UDP-treated control. The class given is ADME. The following applies: human NPP1 enzyme, read-out: Drug metabolism. Summed up:
(§2)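 Compound at 100 µM incubated at 37 °C with hNPP1 for 2 h or hNPP3 for 3 h, in buffer of 1 mM CaCl2, 200 mM NaCl, 10 mM KCl and 100 mM Tris, pH 8.5. Quenched with perchloric acid, neutralized to pH 7 with KOH, then C18 HPLC with isocratic TEAA (pH 7)/CH3CN. Degradation taken from the nucleoside monophosphate peak area minus control, relative to 100% UDP hydrolysis.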

The target in series [3] is T1, P2Y purinoceptor 6. Put plainly: Agonist activity at human recombinant P2Y6 receptor expressed in human 1321N1 cells assessed as increase in intracellular calcium level at =>100 uM by fluo-4 dye-based spectrofluorometric analysis. The class given is functional, cell-based. The method in brief: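 1321N1 cells stably expressing recombinant hP2Y6-R were trypsin/EDTA-detached, loaded with 1 µM Fluo-4/AM in HBSS (Ca2+/Mg2+) for 25 min at 37 °C, then held 25 min at 37 °C for de-esterification. Stirred cuvette suspension read at ex 488/em 520 nm after compound addition, with UDP as control. Fmax/Fmin set with 0.1% Triton X-100 then 50 mM EDTA; [Ca2+] = Kd(F−Fmin)/(Fmax−F).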

The target of series [4] is P2Y purinoceptor 2 (Homo sapiens) (UniProt P41231). Description: Agonist activity at human recombinant P2Y2 receptor expressed in human 1321N1 cells assessed as increase in intracellular calcium level by fluo-4 dye-based spectrofluorometric analysis. The class given is functional, cell-based.
Series [5] addresses T1, P2Y purinoceptor 6. Description: Antagonist activity at human recombinant P2Y6 receptor expressed in human 1321N1 cells assessed as inhibition of UDP-induced increase in intracellular calcium level incubated for 2 mins prior to UDP induction by fluo-4 dye-based spectrofluorometric analysis. The class given is functional, cell-based. Summed up: as §1
The target in series [6] is T3, NPP3 (ectonucleotide pyrophosphatase/phosphodiesterase family member 3) (Homo sapiens, UniProt O14638).
T3 sequence (O14638 whole entry): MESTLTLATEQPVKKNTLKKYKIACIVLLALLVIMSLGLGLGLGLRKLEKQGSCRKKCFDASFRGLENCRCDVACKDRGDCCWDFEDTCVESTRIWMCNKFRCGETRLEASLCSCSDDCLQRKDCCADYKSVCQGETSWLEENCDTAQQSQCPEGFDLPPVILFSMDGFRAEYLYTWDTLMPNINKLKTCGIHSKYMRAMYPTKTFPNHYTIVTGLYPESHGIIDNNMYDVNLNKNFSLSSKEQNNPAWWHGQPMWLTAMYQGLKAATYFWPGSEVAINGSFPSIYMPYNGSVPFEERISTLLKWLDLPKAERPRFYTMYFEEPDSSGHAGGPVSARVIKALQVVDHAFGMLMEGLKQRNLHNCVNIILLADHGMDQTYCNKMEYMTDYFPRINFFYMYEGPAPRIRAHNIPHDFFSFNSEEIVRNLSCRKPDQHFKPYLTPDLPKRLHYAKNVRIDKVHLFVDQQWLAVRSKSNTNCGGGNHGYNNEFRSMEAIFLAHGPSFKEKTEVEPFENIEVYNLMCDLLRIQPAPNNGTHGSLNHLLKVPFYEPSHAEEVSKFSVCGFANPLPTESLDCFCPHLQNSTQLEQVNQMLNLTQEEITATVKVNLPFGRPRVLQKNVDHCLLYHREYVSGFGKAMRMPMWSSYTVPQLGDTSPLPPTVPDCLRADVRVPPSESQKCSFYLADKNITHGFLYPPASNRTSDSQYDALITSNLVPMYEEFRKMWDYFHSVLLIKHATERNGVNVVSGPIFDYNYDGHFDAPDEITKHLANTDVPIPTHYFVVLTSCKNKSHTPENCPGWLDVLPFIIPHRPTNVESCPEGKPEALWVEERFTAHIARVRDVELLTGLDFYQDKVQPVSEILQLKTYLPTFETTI
Description: Drug metabolism assessed as human NPP3-mediated compound hydrolysis at 100 uM after 3 hrs by HPLC analysis relative to UDP-treated control. The class given is ADME. The note with it: human NPP3 enzyme, read-out: Drug metabolism. The method in brief: as §2

Series [7] addresses P2Y purinoceptor 4 (Homo sapiens) (UniProt P51582). Description: Agonist activity at human recombinant P2Y4 receptor expressed in human 1321N1 cells assessed as increase in intracellular calcium level by fluo-4 dye-based spectrofluorometric analysis. Type of series: functional, cell-based.

Structures are written as SMILES. The source made the active and inactive calls. No cut-off for these calls is given here.

T1 sequence (Q15077 whole entry): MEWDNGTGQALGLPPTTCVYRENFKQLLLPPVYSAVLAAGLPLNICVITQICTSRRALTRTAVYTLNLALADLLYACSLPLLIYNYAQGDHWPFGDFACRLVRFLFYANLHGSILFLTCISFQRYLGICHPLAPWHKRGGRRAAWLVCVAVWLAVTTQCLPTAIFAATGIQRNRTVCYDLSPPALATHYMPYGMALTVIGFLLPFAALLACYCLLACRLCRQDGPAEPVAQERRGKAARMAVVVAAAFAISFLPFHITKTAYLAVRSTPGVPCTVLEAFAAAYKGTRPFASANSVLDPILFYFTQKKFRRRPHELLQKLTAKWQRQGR
Chain of P2Y purinoceptor 4 (Homo sapiens) (P51582 whole entry): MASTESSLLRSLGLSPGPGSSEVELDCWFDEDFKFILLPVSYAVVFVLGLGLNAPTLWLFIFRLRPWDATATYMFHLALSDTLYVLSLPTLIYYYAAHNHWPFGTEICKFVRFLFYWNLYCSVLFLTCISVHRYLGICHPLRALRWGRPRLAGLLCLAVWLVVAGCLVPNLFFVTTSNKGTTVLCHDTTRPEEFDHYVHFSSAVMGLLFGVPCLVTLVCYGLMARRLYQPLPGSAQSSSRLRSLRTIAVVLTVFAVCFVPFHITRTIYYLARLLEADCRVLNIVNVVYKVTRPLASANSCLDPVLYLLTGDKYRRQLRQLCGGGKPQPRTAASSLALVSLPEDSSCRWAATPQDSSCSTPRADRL
Chain of P2Y purinoceptor 2 (Homo sapiens) (P41231 whole entry): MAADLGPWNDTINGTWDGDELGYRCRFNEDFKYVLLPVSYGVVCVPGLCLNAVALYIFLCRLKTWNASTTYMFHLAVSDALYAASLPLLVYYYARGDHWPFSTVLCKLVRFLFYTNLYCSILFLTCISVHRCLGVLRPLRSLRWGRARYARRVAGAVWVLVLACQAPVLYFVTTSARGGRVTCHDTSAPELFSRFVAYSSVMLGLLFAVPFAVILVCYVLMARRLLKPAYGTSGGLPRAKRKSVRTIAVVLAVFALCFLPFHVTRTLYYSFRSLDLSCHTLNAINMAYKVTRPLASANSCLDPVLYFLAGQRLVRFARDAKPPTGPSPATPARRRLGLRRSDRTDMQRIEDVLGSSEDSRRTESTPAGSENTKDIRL

For the molecule `O=c1ccn([C@@H]2O[C@H](COP(=O)(O)OS(=O)(=O)O)[C@@H](O)[C@H]2O)c(=O)[nH]1`, at P2Y purinoceptor 6 [1], the inhibition result was “Active”. Also, in series [2], the metabolised at 2 h, 100 µM is 27.9%. Further, on P2Y purinoceptor 6 [3], the result was Active. In addition, the result in series [4] and in series [7] was inactive. Moreover, the half-maximal inhibitory concentration (IC50) on P2Y purinoceptor 6 [5] was found to be 112 µM. Also, the metabolised at 3 h, 100 µM in series [6] came out at 28.3%.

Values taken from ChEMBL document CHEMBL3603830, “Synthesis and structure-activity relationship of uracil nucleotide derivatives towards the identification of human P2Y6 receptor antagonists” (Bioorg Med Chem, 2015).
